Source: PubChem BioAssay
Active and inactive are the calls of the source.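 The calls were made as follows, unless noted: active = viability at or below 10% of carrier control in both of two separate runs; inconclusive = viability at or below 10% in only one of the two runs; inactive = the rest.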

Assay: SK-BR-3 cell growth inhibitors, pilot screen, 24 h, human (AID 572);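 also: compound exposure lasted between 18 and 24 h rather than exactly 24 h; 100% = carrier-treated control wells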
Settings: SK-BR-3 viability, CellTiter-Glo luminescence, at 10 µM, stronger effect = lower value

Row | SMILES | viability
1 | O=C(NCC1CCCO1)C1CCC(CNS(=O)(=O)c2ccccc2)CC1 (stereo not drawn) | 101% (inactive)
2 | COC(=O)CSc1ncccc1-c1nc2ccccc2[nH]1 | 110% (inactive)
3 | O=C(CSc1nc(-c2ccco2)cc(C(F)(F)F)n1)N1CCCc2ccccc21 | 109% (inactive)
4 | CC(=O)Nc1ccc(NC(=O)Cn2cnc3c(cnn3C(C)(C)C)c2=O)cc1 | 101% (inactive)
5 | Cn1c(=O)[nH]c(=O)c2c1nc(N1CCOCC1)n2CC(O)COc1ccc2ccccc2c1 (stereo not drawn) | 70% (inactive)
6 | OCC(O)CN1CCN(c2ccccc2)CC1 (stereo not drawn) | 119% (inactive)
7 | NS(=O)(=O)c1cc2c(cc1Cl)NC(CSCc1ccccc1)=NS2(=O)=O | 115% (inactive)
8 | CN(CC(=O)N1CCCc2c1c(=O)oc1ccc(O)cc21)Cc1ccccc1 | 95% (inactive)
9 | CCc1c(C)nc2ncnn2c1NCCc1ccc(OC)c(OC)c1 | 64% (inactive)
10 | Cc1nn(-c2ccccc2)c2[nH]c(C(F)(F)F)cc(=O)c12 | 131% (inactive)
11 | N#CCc1ccc(NC(=O)Nc2cccc(Cl)c2)cc1 | 88% (inactive)
12 | c1coc(-c2nnc(-c3cccs3)o2)c1 | 106% (inactive)
13 | COc1cc(SC)ccc1C(=O)Nc1ccccc1C#N | 75% (inactive)
14 | CCCCCn1c(CN2CCN(c3cccc(Cl)c3)CC2)nc2c1c(=O)n(C)c(=O)n2C | 97% (inactive)
15 | COc1ccccc1-n1c(SCC(=O)NC(C)(C)C)nnc1-c1ccco1 | 82% (inactive)
16 | NS(=O)(=O)c1cc2c(cc1Cl)NC=NS2(=O)=O | 104% (inactive)
17 | Cc1cc(C)n(-c2nc3sc4c(c3c3nnc(SC(C)C)n23)CC(C)(C)OC4)n1 | 96% (inactive)
18 | N=c1nc(N2CCCCC2)cc(N)n1O | 96% (inactive)
19 | CN(C)C(=O)Oc1ccc[n+](C)c1 | 92% (inactive)
20 | O=S(=O)(c1cccs1)N1CCN(Cc2nc3ccccc3s2)CC1 | 87% (inactive)

Row | SMILES | viability
21 | O=C(Nc1ccccc1C(=O)O)c1cccc(NC(=O)c2ccc(Br)o2)c1 | 91% (inactive)
22 | COc1ccc(Cn2c(N)c(C#N)c3nc4ccccc4nc32)cc1OC | 95% (inactive)
23 | CC(=O)SCC(=O)N=c1sc2cc(F)ccc2n1C | 90.5% (inactive)
24 | C=CCOC(=O)C1=C(C)NC(=O)NC1c1cn(-c2ccccc2)nc1-c1cccs1 (stereo not drawn) | 119% (inactive)
25 | O=S(=O)(NCc1cn2ccccc2n1)c1cc(F)ccc1F | 107% (inactive)
26 | COc1cc(C(=O)Nc2cc(-c3ccccc3)[nH]n2)cc(OC)c1OC | 107% (inactive)
27 | CC(C)(Oc1ccc(Cl)cc1)C(=O)NCc1ccncc1 | 111% (inactive)
28 | O=C(CCNS(=O)(=O)c1ccc(Br)s1)N1CCCCC1 | 90% (inactive)
29 | CCOc1ccc(NC(=O)CC2NCCNC2=O)cc1 (stereo not drawn) | 125% (inactive)
30 | CC(=O)Nc1ccc(Cc2ccncc2)cc1 | 105% (inactive)
31 | CCOC(=O)N1CCC(N(C(=O)Nc2cccc(OC)c2)C(C)CC)CC1 (stereo not drawn) | 129% (inactive)
32 | Cc1nc(-c2coc3cc(OCC(=O)O)ccc3c2=O)cs1 | 93% (inactive)
33 | Cc1ccc2nc(-c3ccc(S(=O)(=O)N4CCOCC4)cc3)cn2c1 | 138% (inactive)
34 | Cc1[nH]nc2c1C(c1ccc(F)cc1)C1=C(CC(C)(C)CC1=O)N2 (stereo not drawn) | 126% (inactive)
35 | CC(C)Oc1ccc2c(=O)c(-c3ccccc3)coc2c1 | 121% (inactive)
36 | COc1ccc(-c2[nH]nc3c2C(c2ccncc2)C(C#N)=C(N)O3)cc1 (stereo not drawn) | 71% (inactive)
37 | O=C(c1cccc2c1C(=O)N(Cc1cccnc1)C2)N1CCN(c2ccccc2)CC1 | 127% (inactive)
38 | COc1ccc(OC)c(NS(=O)(=O)Cc2ccccc2)c1 | 63% (inactive)
39 | O=C(Nc1ccc(F)cc1)N(CCCN1CCOCC1)Cc1cc2cc3c(cc2[nH]c1=O)OCO3 | 85% (inactive)

Assay: HUVEC growth inhibition – cell-based, human, primary screen (AID 575;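 active = viability at or below 30% in both replicate assays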;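 also: 100% = median of untreated cell wells with 0.1% DMSO on each plate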)
Settings: HUVEC proliferation, CellTiter-Glo luminescence, 72 h; at 10 µM; stronger effect = lower value
In short: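 material = primary HUVEC, no more than 12 passages | input = 1250 cells per well | controls = vehicle and MePR control wells | measured by = CTG luminescence | times = 72 h compound incubation | format = collagen-coated 384-well format | read-out = % viability vs DMSO wells | doses = single 10 µM dose, 0.1% DMSO, from 5x medium stock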

Row | SMILES | viability
40 | O=C(NCC1CCCO1)C1CCC(CNS(=O)(=O)c2ccccc2)CC1 (stereo not drawn) | 81.6% (inactive)
41 | COC(=O)CSc1ncccc1-c1nc2ccccc2[nH]1 | 96.9% (inactive)
42 | O=C(CSc1nc(-c2ccco2)cc(C(F)(F)F)n1)N1CCCc2ccccc21 | 72.5% (inactive)
43 | CC(=O)Nc1ccc(NC(=O)Cn2cnc3c(cnn3C(C)(C)C)c2=O)cc1 | 87.9% (inactive)
44 | Cn1c(=O)[nH]c(=O)c2c1nc(N1CCOCC1)n2CC(O)COc1ccc2ccccc2c1 (stereo not drawn) | 88.7% (inactive)
45 | OCC(O)CN1CCN(c2ccccc2)CC1 (stereo not drawn) | 100% (inactive)
46 | NS(=O)(=O)c1cc2c(cc1Cl)NC(CSCc1ccccc1)=NS2(=O)=O | 89.2% (inactive)
47 | CN(CC(=O)N1CCCc2c1c(=O)oc1ccc(O)cc21)Cc1ccccc1 | 87.6% (inactive)
48 | CCc1c(C)nc2ncnn2c1NCCc1ccc(OC)c(OC)c1 | 103% (inactive)
49 | Cc1nn(-c2ccccc2)c2[nH]c(C(F)(F)F)cc(=O)c12 | 95.6% (inactive)
50 | N#CCc1ccc(NC(=O)Nc2cccc(Cl)c2)cc1 | 76.9% (inactive)
51 | c1coc(-c2nnc(-c3cccs3)o2)c1 | 110% (inactive)
52 | COc1cc(SC)ccc1C(=O)Nc1ccccc1C#N | 79.6% (inactive)
53 | CCCCCn1c(CN2CCN(c3cccc(Cl)c3)CC2)nc2c1c(=O)n(C)c(=O)n2C | 69.2% (inactive)
54 | COc1ccccc1-n1c(SCC(=O)NC(C)(C)C)nnc1-c1ccco1 | 104% (inactive)
55 | NS(=O)(=O)c1cc2c(cc1Cl)NC=NS2(=O)=O | 93.9% (inactive)
56 | Cc1cc(C)n(-c2nc3sc4c(c3c3nnc(SC(C)C)n23)CC(C)(C)OC4)n1 | 96.6% (inactive)
57 | N=c1nc(N2CCCCC2)cc(N)n1O | 89.3% (inactive)
58 | CN(C)C(=O)Oc1ccc[n+](C)c1 | 102% (inactive)
59 | O=S(=O)(c1cccs1)N1CCN(Cc2nc3ccccc3s2)CC1 | 72.1% (inactive)

Row | SMILES | viability
60 | O=C(Nc1ccccc1C(=O)O)c1cccc(NC(=O)c2ccc(Br)o2)c1 | 80% (inactive)
61 | COc1ccc(Cn2c(N)c(C#N)c3nc4ccccc4nc32)cc1OC | 100% (inactive)
62 | CC(=O)SCC(=O)N=c1sc2cc(F)ccc2n1C | 75.5% (inactive)
63 | C=CCOC(=O)C1=C(C)NC(=O)NC1c1cn(-c2ccccc2)nc1-c1cccs1 (stereo not drawn) | 81.9% (inactive)
64 | O=S(=O)(NCc1cn2ccccc2n1)c1cc(F)ccc1F | 89.9% (inactive)
65 | COc1cc(C(=O)Nc2cc(-c3ccccc3)[nH]n2)cc(OC)c1OC | 68.3% (inactive)
66 | CC(C)(Oc1ccc(Cl)cc1)C(=O)NCc1ccncc1 | 105% (inactive)
67 | O=C(CCNS(=O)(=O)c1ccc(Br)s1)N1CCCCC1 | 107% (inactive)
68 | CCOc1ccc(NC(=O)CC2NCCNC2=O)cc1 (stereo not drawn) | 108% (inactive)
69 | CC(=O)Nc1ccc(Cc2ccncc2)cc1 | 90.2% (inactive)
70 | CCOC(=O)N1CCC(N(C(=O)Nc2cccc(OC)c2)C(C)CC)CC1 (stereo not drawn) | 120% (inactive)
71 | Cc1nc(-c2coc3cc(OCC(=O)O)ccc3c2=O)cs1 | 107% (inactive)
72 | Cc1ccc2nc(-c3ccc(S(=O)(=O)N4CCOCC4)cc3)cn2c1 | 108% (inactive)
73 | Cc1[nH]nc2c1C(c1ccc(F)cc1)C1=C(CC(C)(C)CC1=O)N2 (stereo not drawn) | 102% (inactive)
74 | CC(C)Oc1ccc2c(=O)c(-c3ccccc3)coc2c1 | 87% (inactive)
75 | COc1ccc(-c2[nH]nc3c2C(c2ccncc2)C(C#N)=C(N)O3)cc1 (stereo not drawn) | 122% (inactive)
76 | O=C(c1cccc2c1C(=O)N(Cc1cccnc1)C2)N1CCN(c2ccccc2)CC1 | 97.3% (inactive)
77 | COc1ccc(OC)c(NS(=O)(=O)Cc2ccccc2)c1 | 102% (inactive)
78 | O=C(Nc1ccc(F)cc1)N(CCCN1CCOCC1)Cc1cc2cc3c(cc2[nH]c1=O)OCO3 | 105% (inactive)
